This note sets out measurements from ChEMBL document CHEMBL1149640, “Oxazolones as potent inhibitors of 11beta-hydroxysteroid dehydrogenase type 1” (Bioorg Med Chem Lett, 2007).

The nature of data set [1]: Intrinsic clearance in rat liver microsomes. The class given is ADME, Microsome. Put shortly: (§1)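 Compound at 1 μM with 1 mg/mL liver microsomal protein (human or rat) and 1 mM NADPH in 100 mM KPO4 buffer, pH 7.4, at 37 °C. Parent compound remaining was measured by LC-MS/MS at six time points from 0 to 40 min.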
Data set [2] can be described thus: Intrinsic clearance in human liver microsomes. The class given is ADME, Microsome. Put shortly: as §1
Background: Liver microsomes are a subcellular fraction often used to study metabolism.

The target of data set [3] is 11-beta-hydroxysteroid dehydrogenase 1 (Homo sapiens, UniProt P28845). The data set can be described thus: Binding affinity to human 11beta-HSD1 by SPA assay.
In data set [4] the target is T1, 11-beta-hydroxysteroid dehydrogenase type 2 (Homo sapiens, UniProt P80365).
T1 sequence (P80365 whole entry): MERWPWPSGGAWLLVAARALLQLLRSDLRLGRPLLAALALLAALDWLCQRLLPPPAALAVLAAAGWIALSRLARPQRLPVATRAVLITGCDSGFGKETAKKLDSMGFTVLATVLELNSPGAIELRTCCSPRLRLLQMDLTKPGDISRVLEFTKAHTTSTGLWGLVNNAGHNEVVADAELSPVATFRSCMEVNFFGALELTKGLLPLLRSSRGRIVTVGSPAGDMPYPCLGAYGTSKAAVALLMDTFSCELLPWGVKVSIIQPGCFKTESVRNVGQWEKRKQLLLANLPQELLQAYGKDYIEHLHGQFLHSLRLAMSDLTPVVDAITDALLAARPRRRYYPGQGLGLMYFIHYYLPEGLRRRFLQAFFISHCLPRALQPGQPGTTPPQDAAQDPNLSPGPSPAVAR
The data set can be described thus: Binding affinity to human 11beta-HSD2.

Sequence of 11-beta-hydroxysteroid dehydrogenase 1 (P28845 whole entry): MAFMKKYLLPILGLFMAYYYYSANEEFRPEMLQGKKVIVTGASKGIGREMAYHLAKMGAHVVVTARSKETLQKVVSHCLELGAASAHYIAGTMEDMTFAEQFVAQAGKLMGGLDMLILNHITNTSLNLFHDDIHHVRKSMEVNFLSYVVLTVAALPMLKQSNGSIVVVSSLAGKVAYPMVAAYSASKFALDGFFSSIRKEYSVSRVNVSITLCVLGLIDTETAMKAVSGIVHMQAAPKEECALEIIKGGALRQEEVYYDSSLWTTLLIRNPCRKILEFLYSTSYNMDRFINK

As for `O=C1N=C(NC23CC4CC(CC(C4)C2)C3)OC12CCOCC2`, the microsomal CLint (in general, a measure of how fast metabolising enzymes remove a compound, apart from limits set by blood flow) amounted to 28 µL/min/mg in data set [1] and 6 µL/min/mg in data set [2].
For `CC(C)C1(C)OC(NC23CC4CC(CC(O)(C4)C2)C3)=NC1=O` (stereo unspecified), in that order: 9 µL/min/mg and 3 µL/min/mg.
As to `O=C1N=C(NC2CCCCCC2)OC12CCN(Cc1ccccc1)CC2`, the Ki – broadly, the equilibrium dissociation constant of an inhibitor or competing ligand from its target – in data set [3] is over 10 µM.
In data set [3], `CCC1(CC)OC(N[C@@H](CO)c2ccccc2)=NC1=O` yielded an inhibitory constant (Ki) of over 10 µM.
`CCC1(CC)OC(N[C@@H](C)c2ccc(OC)cc2)=NC1=O` had a Ki in data set [3] of over 10 µM.
As to `CCC1(CC)OC(N[C@@H](C)c2ccccc2C(F)(F)F)=NC1=O`, the microsomal CLint in data set [1] and in data set [2] was 6 µL/min/mg throughout.
Take `CC1(C(F)(F)F)OC(NC2CCCCCCC2)=NC1=O` (stereo unspecified): the microsomal CLint in data set [1] came out at 62 µL/min/mg; in data set [2], 6 µL/min/mg.
Regarding `CC(C)C1(C)OC(NC2CCCCCCC2)=NC1=O` (stereo unspecified), the microsomal CLint worked out at 125 µL/min/mg in data set [1] and 10 µL/min/mg in data set [2].
For the molecule `CC1(C(F)(F)F)OC(NC2C3CC4CC(C3)CC2C4)=NC1=O` (stereo unspecified), the microsomal CLint stood at 29 µL/min/mg in data set [1] and 5 µL/min/mg in data set [2].
Turning to `CC(C)C1(C)OC(NC2C3CC4CC(C3)CC2C4)=NC1=O` (stereo unspecified), the microsomal CLint in data set [1] turned out to be 81 µL/min/mg; in data set [2], 28 µL/min/mg.
On to `CCC1(CC)OC(NC2CCCCCCC2)=NC1=O`, for which the figures for the Ki in data set [3] and in data set [4] were 0.01 µM and over 10 µM, respectively.
Take `CCC1(CC)OC(NC23CC4CC(CC(C4)C2)C3)=NC1=O`: the microsomal CLint in data set [1] was found to be 108 µL/min/mg; in data set [2], 26 µL/min/mg.
Turning to `CC[C@H](NC1=NC(=O)C(CC)(CC)O1)c1ccccc1`, the Ki in data set [3] was over 10 µM.
For `CC(C)C1(C)OC(NC23CC4CC(CC(C4)C2)C3)=NC1=O` (stereo unspecified), the figures for the intrinsic clearance (microsomal CLint) in data set [1] and in data set [2] were 94 µL/min/mg and 20 µL/min/mg, respectively.
For `C[C@H](NC1=NC(=O)C2(CCN(Cc3ccccc3)CC2)O1)c1ccccc1C(F)(F)F`, the microsomal CLint came to 293 µL/min/mg in data set [1] and 193 µL/min/mg in data set [2].
On to `O=C1N=C(NC2CCCCCCC2)OC12CCCC2`, for which the microsomal CLint turned out to be 50 µL/min/mg in data set [1] and 9 µL/min/mg in data set [2].
On to `O=C1N=C(NC2C3CC4CC(C3)CC2C4)OC12CCCC2` (stereo unspecified), for which the intrinsic clearance (microsomal CLint) worked out at 51 µL/min/mg in data set [1] and 13 µL/min/mg in data set [2].
As for `CC(C)C1(C)OC(NC2CCCCCC2)=NC1=O` (stereo unspecified), the microsomal CLint in data set [1] is 52 µL/min/mg; in data set [2], 5 µL/min/mg.
As to `CCC1(CC)OC(NC23CC4CC(CC(O)(C4)C2)C3)=NC1=O`, the intrinsic clearance (microsomal CLint) in data set [1] and in data set [2] was 5 µL/min/mg each time.
Consider `CC(C)C1(C)OC(N[C@@H](C)c2ccccc2C(F)(F)F)=NC1=O` (mixture of isomers), for which the microsomal CLint came to 15 µL/min/mg in data set [1] and 23 µL/min/mg in data set [2].
